Source: ChEMBL document CHEMBL1139434, “Highly potent 1-aminocyclohexane-1-carboxylic acid substituted V2 agonists of arginine vasopressin” (J Med Chem, 2004)
Where a SMILES comes first, the peptide text is derived from it. [ ]: non-standard residue; d: D form. The star is where a group is joined. Cyclohexylacetyl(1-SH) = O=C(CC1(S)CCCCC1)*; Ac6c = NC1(C(=O)O)CCCCC1

Experiments:
Rattus norvegicus [1] = species on record: Rattus norvegicus; assay: Compound was evaluated for in vitro uterotonic activity in the absence of magnesium ions in female wistar rats; type: functional; details: for Kb: read-out: pA2 (converted)
Method in brief: (§1)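 Uterus from Wistar females estrogenized 48 h beforehand, tested in vitro in the absence of magnesium ions. Synthetic oxytocin was the standard. Dose–response curves built from single additions, or cumulatively without washing between increasing doses. Values are means of three to five separate experiments.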

Rattus norvegicus [2] = species on record: Rattus norvegicus; assay: Compound was evaluated for antidiuretic activity with t1/2 of 200 min in male rats by modified Burn test; type: functional, Urine
Rattus norvegicus [3] = species on record: Rattus norvegicus; assay: Compound was evaluated for antidiuretic activity with t1/2 of 60 in male rats by modified Burn test; type: functional, Urine
Rattus norvegicus [4] = species on record: Rattus norvegicus; assay: (§2) Compound was evaluated for vasopressor activity in phenoxybenzamine-treated male rats; type: functional, organism-based; details: read-out: pA2 (converted)
Method in brief: (§3)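 Pressor response measured in phenoxybenzamine-treated male Wistar rats, with synthetic arginine vasopressin as standard. Dose–response curves built from single administrations, or cumulatively without washing between increasing doses. Values are means of three to five separate experiments.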

Rattus norvegicus [5] = species on record: Rattus norvegicus; assay: as §2; type: functional; method in brief: as §3
Rattus norvegicus [6] = species on record: Rattus norvegicus; assay: Compound was evaluated for in vitro uterotonic activity in the absence of magnesium ions in female wistar rats; range is 1.5-5.1; type: functional; method in brief: as §1
Rattus norvegicus [7] = species on record: Rattus norvegicus; assay: Compound was evaluated for antidiuretic activity with t1/2 of 60 min in male rats by modified Burn test; range is 800-50000; type: functional, Urine
Rattus norvegicus [8] = species on record: Rattus norvegicus; assay: Compound was evaluated for antidiuretic activity with t1/2 of 60 min in male rats by modified Burn test; range is 750-900; type: functional, Urine
Rattus norvegicus [9] = species on record: Rattus norvegicus; assay: Compound was evaluated for antidiuretic activity with t1/2 of 60 min in male rats by modified Burn test; range is 114-257; type: functional, Urine
Rattus norvegicus [10] = species on record: Rattus norvegicus; assay: Compound was evaluated for vasopressor activity in phenoxybenzamine-treated male rats; range is 346-370; type: functional; method in brief: as §3
Rattus norvegicus [11] = species on record: Rattus norvegicus; assay: Compound was evaluated for in vitro uterotonic activity in the absence of magnesium ions in female wistar rats; range is 27-63; type: functional; method in brief: as §1
Rattus norvegicus [12] = species on record: Rattus norvegicus; assay: Compound was evaluated for antidiuretic activity with t1/2 of 60 min in male rats by modified Burn test; range is 1300-1745; type: functional, Urine

SMILES	Kb (Rattus norvegicus [1]) [nM]	Activity (Rattus norvegicus [2]) [IU/mg]	Activity (Rattus norvegicus [3]) [IU/mg]	Activity (Rattus norvegicus [1]) [IU/mg]	Activity (Rattus norvegicus [5]) [IU/mg]	further results
CC(C)[C@H](NC(=O)[C@H](Cc1ccccc1)NC(=O)C1(NC(=O)CCS)CCCCC1)C(=O)N[C@@H](CC(N)=O)C(=O)N[C@@H](CS)C(=O)N1CCC[C@H]1C(=O)N[C@H](CCCN=C(N)N)C(=O)NCC(N)=O	15.5	~50000	~4500	–	–	Kb (Rattus norvegicus [4]): 724 nM
NC(=O)CC[C@H](NC(=O)C1(NC(=O)[C@H](Cc2ccc(O)cc2)NC(=O)[C@@H](N)CS)CCCCC1)C(=O)N[C@@H](CC(N)=O)C(=O)N[C@@H](CS)C(=O)N1CCC[C@H]1C(=O)N[C@H](CCCN=C(N)N)C(=O)NCC(N)=O	–	~1.4	~0.1	0	0	–
NC(=O)CC[C@H](NC(=O)[C@H](Cc1ccccc1)NC(=O)C1(NC(=O)CCS)CCCCC1)C(=O)N[C@@H](CC(N)=O)C(=O)N[C@@H](CS)C(=O)N1CCC[C@H]1C(=O)N[C@H](CCCN=C(N)N)C(=O)NCC(N)=O	316	~50000	~4500	0.31	–	–
NC(=O)CC[C@H](NC(=O)C1(NC(=O)[C@H](Cc2ccc(O)cc2)NC(=O)CCS)CCCCC1)C(=O)N[C@@H](CC(N)=O)C(=O)N[C@@H](CS)C(=O)N1CCC[C@H]1C(=O)N[C@H](CCCN=C(N)N)C(=O)NCC(N)=O	–	–	<4	0	0	–
NC(=O)CC[C@H](NC(=O)[C@H](Cc1ccccc1)NC(=O)[C@H](Cc1ccc(O)cc1)NC(=O)CCS)C(=O)N[C@@H](CC(N)=O)C(=O)N[C@@H](CS)C(=O)N1CCC[C@H]1C(=O)N[C@H](CCCN=C(N)N)C(=O)NCC(N)=O	–	–	–	–	–	Activity (Rattus norvegicus [6]): <5.1 IU/mg; Activity (Rattus norvegicus [7]): <50000 IU/mg
NC(=O)CC[C@H](NC(=O)C1(NC(=O)[C@H](Cc2ccc(O)cc2)NC(=O)CCS)CCCCC1)C(=O)N[C@@H](CC(N)=O)C(=O)N[C@@H](CS)C(=O)N1CCC[C@H]1C(=O)N[C@@H](CCCN=C(N)N)C(=O)NCC(N)=O	–	~25	~0.8	<0.04	0.34	–
NC(=O)CC[C@H](NC(=O)[C@H](Cc1ccccc1)NC(=O)C1(NC(=O)[C@@H](N)CS)CCCCC1)C(=O)N[C@@H](CC(N)=O)C(=O)N[C@@H](CS)C(=O)N1CCC[C@H]1C(=O)N[C@@H](CCCN=C(N)N)C(=O)NCC(N)=O	~2510	~9300	–	–	56.6	Activity (Rattus norvegicus [8]): <900 IU/mg
NC(=O)CC[C@H](NC(=O)C1(NC(=O)[C@H](Cc2ccc(O)cc2)NC(=O)[C@@H](N)CS)CCCCC1)C(=O)N[C@@H](CC(N)=O)C(=O)N[C@@H](CS)C(=O)N1CCC[C@H]1C(=O)N[C@@H](CCCN=C(N)N)C(=O)NCC(N)=O	–	~1.4	~0.1	0	0.24	–
NC(=O)CC[C@H](NC(=O)[C@H](Cc1ccccc1)NC(=O)C1(NC(=O)CCS)CCCCC1)C(=O)N[C@@H](CC(N)=O)C(=O)N[C@@H](CS)C(=O)N1CCC[C@H]1C(=O)N[C@@H](CCCN=C(N)N)C(=O)NCC(N)=O	794	~50000	~4500	0.71	17.2	–
NC(=O)CC[C@H](NC(=O)[C@H](Cc1ccccc1)NC(=O)C1(NC(=O)[C@@H](N)CS)CCCCC1)C(=O)N[C@@H](CC(N)=O)C(=O)N[C@@H](CS)C(=O)N1CCC[C@H]1C(=O)N[C@H](CCCN=C(N)N)C(=O)NCC(N)=O	~2000	~9300	–	–	–	Activity (Rattus norvegicus [8]): <900 IU/mg; Kb (Rattus norvegicus [4]): ~1580 nM
NC(=O)CC[C@H](NC(=O)[C@H](Cc1ccccc1)NC(=O)C1(NC(=O)CC2(S)CCCCC2)CCCCC1)C(=O)N[C@@H](CC(N)=O)C(=O)N[C@@H](CS)C(=O)N1CCC[C@H]1C(=O)N[C@H](CCCN=C(N)N)C(=O)NCC(N)=O	47.9	–	<4	–	–	Kb (Rattus norvegicus [4]): 234 nM
NC(=O)CC[C@H](NC(=O)[C@H](Cc1ccccc1)NC(=O)[C@H](Cc1ccc(O)cc1)NC(=O)[C@@H](N)CS)C(=O)N[C@@H](CC(N)=O)C(=O)N[C@@H](CS)C(=O)N1CCC[C@H]1C(=O)N[C@H](CCCN=C(N)N)C(=O)NCC(N)=O	–	–	–	0.4	4.1	Activity (Rattus norvegicus [9]): <257 IU/mg
CC(C)[C@H](NC(=O)C1(NC(=O)[C@H](Cc2ccc(O)cc2)NC(=O)CCS)CCCCC1)C(=O)N[C@@H](CC(N)=O)C(=O)N[C@@H](CS)C(=O)N1CCC[C@H]1C(=O)N[C@H](CCCN=C(N)N)C(=O)NCC(N)=O	–	4500	450	0	0	–
NC(=O)CC[C@H](NC(=O)[C@H](Cc1ccccc1)NC(=O)C1(NC(=O)CC2(S)CCCCC2)CCCCC1)C(=O)N[C@@H](CC(N)=O)C(=O)N[C@@H](CS)C(=O)N1CCC[C@H]1C(=O)N[C@@H](CCCN=C(N)N)C(=O)NCC(N)=O	46.8	~1.4	~0.1	–	–	Kb (Rattus norvegicus [4]): 55 nM
NC(=O)CC[C@H](NC(=O)[C@H](Cc1ccccc1)NC(=O)[C@H](Cc1ccc(O)cc1)NC(=O)CCS)C(=O)N[C@@H](CC(N)=O)C(=O)N[C@@H](CS)C(=O)N1CCC[C@H]1C(=O)N[C@@H](CCCN=C(N)N)C(=O)NCC(N)=O	–	–	–	–	–	Activity (Rattus norvegicus [10]): <370 IU/mg; Activity (Rattus norvegicus [11]): <63 IU/mg; Activity (Rattus norvegicus [12]): <1745 IU/mg
CC(C)[C@H](NC(=O)[C@H](Cc1ccccc1)NC(=O)[C@H](Cc1ccc(O)cc1)NC(=O)[C@@H](N)CS)C(=O)N[C@@H](CC(N)=O)C(=O)N[C@@H](CS)C(=O)N1CCC[C@H]1C(=O)N[C@@H](CCCN=C(N)N)C(=O)NCC(N)=O (H-CYFVNCPRG-NH2)	–	–	738	–	32	–
CC(C)[C@H](NC(=O)C1(NC(=O)[C@H](Cc2ccc(O)cc2)NC(=O)[C@@H](N)CS)CCCCC1)C(=O)N[C@@H](CC(N)=O)C(=O)N[C@@H](CS)C(=O)N1CCC[C@H]1C(=O)N[C@@H](CCCN=C(N)N)C(=O)NCC(N)=O (H-CY[Ac6c]VNCPRG-NH2)	–	–	<0.4	0	0	–
CC(C)[C@H](NC(=O)[C@H](Cc1ccccc1)NC(=O)C1(NC(=O)[C@@H](N)CS)CCCCC1)C(=O)N[C@@H](CC(N)=O)C(=O)N[C@@H](CS)C(=O)N1CCC[C@H]1C(=O)N[C@@H](CCCN=C(N)N)C(=O)NCC(N)=O (H-C[Ac6c]FVNCPRG-NH2)	126	~23000	~2300	–	0.9	–
NC(=O)CC[C@H](NC(=O)[C@H](Cc1ccccc1)NC(=O)[C@H](Cc1ccc(O)cc1)NC(=O)CC1(S)CCCCC1)C(=O)N[C@@H](CC(N)=O)C(=O)N[C@@H](CS)C(=O)N1CCC[C@H]1C(=O)N[C@@H](CCCN=C(N)N)C(=O)NCC(N)=O ({Cyclohexylacetyl(1-SH)}-YFQNCPRG-NH2)	–	–	0.03	–	–	Kb (Rattus norvegicus [4]): 4.47 nM
CC(C)[C@H](NC(=O)C1(NC(=O)[C@H](Cc2ccc(O)cc2)NC(=O)CC2(S)CCCCC2)CCCCC1)C(=O)N[C@@H](CC(N)=O)C(=O)N[C@@H](CS)C(=O)N1CCC[C@H]1C(=O)N[C@@H](CCCN=C(N)N)C(=O)NCC(N)=O ({Cyclohexylacetyl(1-SH)}-Y[Ac6c]VNCPRG-NH2)	≥ 1000	–	<4	–	0	–
N=C(N)NCCC[C@H](NC(=O)[C@@H]1CCCN1C(=O)[C@@H]1CSSC[C@H](N)C(=O)N[C@@H](Cc2ccc(O)cc2)C(=O)N[C@@H](Cc2ccccc2)C(=O)N[C@@H](CCC(N)=O)C(=O)N[C@@H](CC(N)=O)C(=O)N1)C(=O)NCC(N)=O [VASOPRESSIN]	–	–	465	17	412	–
